In ChEMBL document CHEMBL1148762, “Lysosome and HER3 (ErbB3) selective anticancer agent kahalalide F: semisynthetic modifications and antifungal lead-exploration studies” (J Med Chem, 2007):
pIC50: −log10 of the molar value. ≈ marks a conversion by molar mass, not a printed value. Calls of active or inactive are those of the source. No cut-off for these calls is given here.

What was measured:
SK-OV-3 = experiment: Cytotoxicity against human SK-OV3 cells; format: functional
Method in brief: (§1)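 NCI Developmental Therapeutics Program cell panel. GI50 is the concentration that reduces growth of treated cells to half that of untreated controls. TGI is the concentration that completely halts growth.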

ACHN = experiment: Cytotoxicity against human ACHN cells; format: functional; method in brief: as §1
PC-3 = experiment: Cytotoxicity against human PC3 cells; format: functional; method in brief: as §1
DU-145 = experiment: Cytotoxicity against human DU145 cells; format: functional; method in brief: as §1
Hs-578T = experiment: Cytotoxicity against human HS578T cells; format: functional; method in brief: as §1
Fusarium proliferatum [1] = experiment: Antimicrobial activity against Fusarium proliferatum at 0.3 uM after 72 hrs by microtiter assay; format: functional
Method in brief: (§2)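 96-well microdilution broth assay with conidia (3 × 10^5 conidia/mL, harvested from 7-day PDA cultures and filtered) against F. oxysporum, F. proliferatum and F. solani at 0.3, 3 and 30 µM. Plates were held at 24 ± 1 °C under a 12 h photoperiod. Growth was read at 620 nm at 24, 48 and 72 h and reported as percent inhibition from mean absorbance with standard error.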

Fusarium proliferatum [2] = experiment: Antimicrobial activity against Fusarium proliferatum at 3 uM after 48 hrs by microtiter assay; format: functional; method in brief: as §2
Fusarium proliferatum [3] = experiment: Antimicrobial activity against Fusarium proliferatum at 3 uM after 72 hrs by microtiter assay; format: functional; method in brief: as §2
Aspergillus fumigatus = experiment: Antimicrobial activity against Aspergillus fumigatus ATCC 90906; format: functional, organism-based
Cryptococcus neoformans = experiment: Antimicrobial activity against Cryptococcus neoformans ATCC 90113; format: functional, organism-based
Fusarium proliferatum [4] = experiment: Antimicrobial activity against Fusarium proliferatum at 0.3 uM after 48 hrs by microtiter assay; format: functional; method in brief: as §2
Candida albicans = experiment: Antimicrobial activity against Candida albicans ATCC 90028; format: functional, organism-based
[5] = tested on: Mycobacterium intracellulare; experiment: Antimicrobial activity against Mycobacterium intracellular ATCC 23068; format: functional, organism-based
[6] = tested on: Mycobacterium tuberculosis; experiment: Antibacterial activity against Mycobacterium tuberculosis H37Rv at 16 ug/mL by micro plate alamar blue assay; format: functional
Method in brief: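 M. tuberculosis H37Rv ATCC 27294 grown in BACTEC 12B medium; microplate Alamar blue assay (MABA). Primary screen at a single concentration of 16 µg/mL, read as percent inhibition.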

Fusarium oxysporum [7] = experiment: Antimicrobial activity against Fusarium oxysporum at 0.3 uM after 48 hrs by microtiter assay; format: functional; method in brief: as §2
Fusarium oxysporum [8] = experiment: Antimicrobial activity against Fusarium oxysporum at 0.3 uM after 72 hrs by microtiter assay; format: functional; method in brief: as §2
Fusarium solani [9] = experiment: Antimicrobial activity against Fusarium solani at 0.3 uM after 48 hrs by microtiter assay; format: functional; method in brief: as §2
Fusarium solani [10] = experiment: Antimicrobial activity against Fusarium solani at 0.3 uM after 72 hrs by microtiter assay; format: functional; method in brief: as §2
Fusarium oxysporum [11] = experiment: Antimicrobial activity against Fusarium oxysporum at 3 uM after 48 hrs by microtiter assay; format: functional; method in brief: as §2
Fusarium oxysporum [12] = experiment: Antimicrobial activity against Fusarium oxysporum at 3 uM after 72 hrs by microtiter assay; format: functional; method in brief: as §2
Fusarium solani [13] = experiment: Antimicrobial activity against Fusarium solani at 3 uM after 48 hrs by microtiter assay; format: functional; method in brief: as §2
Fusarium solani [14] = experiment: Antimicrobial activity against Fusarium solani at 3 uM after 72 hrs by microtiter assay; format: functional; method in brief: as §2
Fusarium oxysporum [15] = experiment: Antimicrobial activity against Fusarium oxysporum at 30 uM after 48 hrs by microtiter assay; format: functional; method in brief: as §2
Fusarium oxysporum [16] = experiment: Antimicrobial activity against Fusarium oxysporum at 30 uM after 72 hrs by microtiter assay; format: functional; method in brief: as §2
Fusarium solani [17] = experiment: Antimicrobial activity against Fusarium solani at 30 uM after 48 hrs by microtiter assay; format: functional; method in brief: as §2
Fusarium solani [18] = experiment: Antimicrobial activity against Fusarium solani at 30 uM after 72 hrs by microtiter assay; format: functional; method in brief: as §2
A549 = experiment: Cytotoxicity against human A549 cells; format: functional; method in brief: as §1
NCI-H322M = experiment: Cytotoxicity against human NCI-H322M cells; format: functional; method in brief: as §1
RPMI-8226 = experiment: Cytotoxicity against human RPMI8226 cells; format: functional; method in brief: as §1
COLO 205 = experiment: Cytotoxicity against human COLO205 cells; format: functional; method in brief: as §1
HCC 2998 = experiment: Cytotoxicity against human HCC2998 cells; format: functional; method in brief: as §1
HCT-15 = experiment: Cytotoxicity against human HCT15 cells; format: functional; method in brief: as §1
HT-29 = experiment: Cytotoxicity against human HT29 cells; format: functional; method in brief: as §1
KM12 = experiment: Cytotoxicity against human KM12 cells; format: functional; method in brief: as §1
SNB-75 = experiment: Cytotoxicity against human SNB75 cells; format: functional; method in brief: as §1
UACC-257 = experiment: Cytotoxicity against human UACC257 cells; format: functional; method in brief: as §1
Fusarium proliferatum [19] = experiment: Antimicrobial activity against Fusarium proliferatum at 30 uM after 48 hrs by microtiter assay; format: functional; method in brief: as §2
Fusarium proliferatum [20] = experiment: Antimicrobial activity against Fusarium proliferatum at 30 uM after 72 hrs by microtiter assay; format: functional; method in brief: as §2
Fusarium proliferatum [21] = experiment: Fungistatic activity against Fusarium proliferatum at 30 uM after 72 hrs by microtiter plate assay; format: functional, organism-based
Method in brief: (§3)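 Conidia come from 7-day potato dextrose agar cultures, filtered and set photometrically (625 nm) to 3 × 10^5 conidia/mL. They are exposed to compound at 30 µM in 96-well microdilution broth at 24 ± 1 °C under a 12 h photoperiod. After 72 h, 20 µL per well is subcultured on drug-free potato dextrose agar at 28 °C for 3 days. No regrowth is scored fungicidal; regrowth is scored fungistatic.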

Fusarium solani [22] = experiment: Fungicidal activity against Fusarium solani at 30 uM after 72 hrs by microtiter assay; format: functional, organism-based
Method in brief: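 After 72 h of microtiter broth exposure at 30 µM, 20 µL from each well was plated onto compound-free potato dextrose agar and incubated 3 days at 28 °C. No regrowth was scored fungicidal; regrowth was scored fungistatic.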

Fusarium oxysporum [23] = experiment: Fungistatic activity against Fusarium oxysporum at 30 uM after 72 hrs by microtiter plate assay; format: functional, organism-based; method in brief: as §3
[24] = tested on: Mycobacterium tuberculosis; experiment: Antibacterial activity against Mycobacterium tuberculosis H37Rv by micro plate alamar blue assay; format: functional
Leishmania donovani = experiment: Antiparasitic activity against Leishmania donovani; format: functional, organism-based

C/C=C1\NC(=O)[C@H](Cc2ccccc2)NC(=O)[C@@H](C(C)C)NC(=O)[C@@H]([C@@H](C)CC)NC(=O)[C@H](NC(=O)[C@H](NC(=O)[C@H](CCCNCc2ccncc2)NC(=O)[C@H]2CCCN2C(=O)[C@H](NC(=O)[C@@H](NC(=O)[C@@H](NC(=O)[C@H](NC(=O)CCCC(C)C)C(C)C)[C@@H](C)O)C(C)C)C(C)C)[C@@H](C)CC)[C@@H](C)OC(=O)[C@H](C(C)C)NC1=O
GI50 (SK-OV-3): 374 nM
TGI (SK-OV-3): 1360 nM
GI50 (ACHN): 1280 nM
TGI (ACHN): 2320 nM
GI50 (PC-3): 267 nM
TGI (PC-3): 973 nM
GI50 (DU-145): 124 nM
TGI (DU-145): 266 nM
GI50 (Hs-578T): 162 nM
TGI (Hs-578T): 444 nM
inhibition at 0.3 µM (Fusarium proliferatum [1]): 0%
inhibition at 3 µM (Fusarium proliferatum [2]): 0%
inhibition at 3 µM (Fusarium proliferatum [3]): 0%
MFC (Aspergillus fumigatus): 20 µM (≈ 31.4 µg/mL)
MIC (Aspergillus fumigatus): 10 µM (≈ 15.7 µg/mL)
MFC (Cryptococcus neoformans): 5 µM (≈ 7.85 µg/mL)
MIC (Cryptococcus neoformans): 5 µM (≈ 7.85 µg/mL)
inhibition at 0.3 µM (Fusarium proliferatum [4]): 0%
MFC (Candida albicans): > 20 µM
MIC (Candida albicans): > 20 µM
MBC [5]: > 20 µM
MIC [5]: > 20 µM
inhibition at 16 µg/mL [6]: 24%
inhibition at 0.3 µM (Fusarium oxysporum [7]): 0%
inhibition at 0.3 µM (Fusarium oxysporum [8]): 0%
inhibition at 0.3 µM (Fusarium solani [9]): 0%
inhibition at 0.3 µM (Fusarium solani [10]): 0%
inhibition at 3 µM (Fusarium oxysporum [11]): 0%
inhibition at 3 µM (Fusarium oxysporum [12]): 0%
inhibition at 3 µM (Fusarium solani [13]): 0%
inhibition at 3 µM (Fusarium solani [14]): 0%
inhibition at 30 µM (Fusarium oxysporum [15]): 98.2%
inhibition at 30 µM (Fusarium oxysporum [16]): 91.2%
inhibition at 30 µM (Fusarium solani [17]): 99.2%
inhibition at 30 µM (Fusarium solani [18]): 97.5%
GI50 (A549): 189 nM
TGI (A549): 425 nM
GI50 (NCI-H322M): 131 nM
TGI (NCI-H322M): 238 nM
GI50 (RPMI-8226): 638 nM
TGI (RPMI-8226): 1890 nM
GI50 (COLO 205): 618 nM
GI50 (HCC 2998): 236 nM
TGI (HCC 2998): 732 nM
GI50 (HCT-15): 492 nM
TGI (HCT-15): 1560 nM
GI50 (HT-29): 279 nM
GI50 (KM12): 152 nM
GI50 (SNB-75): 1290 nM
TGI (SNB-75): 2610 nM
GI50 (UACC-257): 1310 nM
TGI (UACC-257): 2430 nM
inhibition at 30 µM (Fusarium proliferatum [19]): 99.1%
inhibition at 30 µM (Fusarium proliferatum [20]): 95.3%

C/C=C1\NC(=O)[C@H](Cc2ccccc2)NC(=O)[C@@H](C(C)C)NC(=O)[C@@H]([C@@H](C)CC)NC(=O)[C@H](NC(=O)[C@H](NC(=O)[C@H](CCCNCc2ccc(F)cc2)NC(=O)[C@H]2CCCN2C(=O)[C@@H](NC(=O)[C@H](NC(=O)[C@H](NC(=O)[C@@H](NC(=O)CCCC(C)C)C(C)C)[C@H](C)O)C(C)C)C(C)C)[C@@H](C)CC)[C@@H](C)OC(=O)[C@H](C(C)C)NC1=O
Activity (Fusarium proliferatum [21]): Active
Activity (Fusarium solani [22]): Active
Activity (Fusarium oxysporum [23]): Active

CO[C@H]1/C=C/O[C@@]2(C)Oc3c(C)c(O)c4c(O)c(c(/C=N/N5CCN(C)CC5)c(O)c4c3C2=O)NC(=O)/C(C)=C\C=C\[C@H](C)[C@H](O)[C@@H](C)[C@@H](O)[C@@H](C)[C@H](OC(C)=O)[C@@H]1C [RIFAMPIN]
inhibition at 16 µg/mL [6]: 93%
MIC [24]: 0.08 µg/mL (≈ 0.0972 µM)

C/C=C1\NC(=O)[C@H](Cc2ccccc2)NC(=O)[C@@H](C(C)C)NC(=O)[C@@H]([C@@H](C)CC)NC(=O)[C@H](NC(=O)[C@H](NC(=O)[C@H](CCCNCCCCCC)NC(=O)[C@H]2CCCN2C(=O)[C@H](NC(=O)[C@@H](NC(=O)[C@@H](NC(=O)[C@H](NC(=O)CCCC(C)C)C(C)C)[C@@H](C)O)C(C)C)C(C)C)[C@@H](C)CC)[C@@H](C)OC(=O)[C@H](C(C)C)NC1=O
pIC50 (Aspergillus fumigatus): 5.51
pIC50 (Cryptococcus neoformans): 5.71
pIC50 (Candida albicans): 5.24
pIC50 [5]: < 4.70
IC50 (Leishmania donovani): 17 µg/mL (≈ 10.9 µM)
